The record followed here is publication PMC10951978 (RSC Advances, 2024).

Where two headings read alike, the source gives them in different places.

One assay has as its target T1, HDAC10 (Homo sapiens, UniProt Q969S8).
T1 sequence (Q969S8 1-669): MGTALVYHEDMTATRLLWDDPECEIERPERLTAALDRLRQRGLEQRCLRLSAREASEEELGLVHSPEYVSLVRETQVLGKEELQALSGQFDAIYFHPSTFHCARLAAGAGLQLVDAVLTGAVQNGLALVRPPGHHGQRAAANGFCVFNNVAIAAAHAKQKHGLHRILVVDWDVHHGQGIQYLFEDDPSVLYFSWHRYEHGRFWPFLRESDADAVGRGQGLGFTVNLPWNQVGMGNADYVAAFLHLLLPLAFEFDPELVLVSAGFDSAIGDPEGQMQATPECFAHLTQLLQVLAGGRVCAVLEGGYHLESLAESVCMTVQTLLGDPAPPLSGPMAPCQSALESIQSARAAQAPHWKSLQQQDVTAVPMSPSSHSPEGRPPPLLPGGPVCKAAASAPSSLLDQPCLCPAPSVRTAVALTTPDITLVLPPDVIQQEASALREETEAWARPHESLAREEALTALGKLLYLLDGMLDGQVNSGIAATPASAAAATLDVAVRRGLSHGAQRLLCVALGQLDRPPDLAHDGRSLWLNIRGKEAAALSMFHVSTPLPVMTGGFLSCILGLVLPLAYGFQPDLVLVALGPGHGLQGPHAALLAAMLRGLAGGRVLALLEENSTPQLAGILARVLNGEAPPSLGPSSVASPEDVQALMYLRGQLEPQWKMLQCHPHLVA
Nature of the assay: HDAC isoform inhibitory activity. In kind it is biochemical.

In the next assay the target is HDAC1 (Homo sapiens, UniProt Q13547). Nature of the assay: HDAC isoform inhibitory activity. The class given is biochemical.
Sequence of HDAC1 (Q13547 whole entry, canonical isoform): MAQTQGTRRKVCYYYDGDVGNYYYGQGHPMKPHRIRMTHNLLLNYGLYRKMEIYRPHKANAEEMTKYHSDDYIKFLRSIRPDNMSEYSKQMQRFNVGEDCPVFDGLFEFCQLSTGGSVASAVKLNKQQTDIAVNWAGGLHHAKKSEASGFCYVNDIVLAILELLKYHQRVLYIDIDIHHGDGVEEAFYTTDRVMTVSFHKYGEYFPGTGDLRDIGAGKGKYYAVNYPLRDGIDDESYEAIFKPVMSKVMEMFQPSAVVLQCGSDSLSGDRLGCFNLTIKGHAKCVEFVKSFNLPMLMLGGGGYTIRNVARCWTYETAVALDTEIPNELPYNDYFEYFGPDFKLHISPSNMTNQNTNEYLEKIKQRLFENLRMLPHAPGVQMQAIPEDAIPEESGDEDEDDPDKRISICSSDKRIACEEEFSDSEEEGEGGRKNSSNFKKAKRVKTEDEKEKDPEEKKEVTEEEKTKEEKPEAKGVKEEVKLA
A further assay has as its target HDAC2 (Homo sapiens, UniProt Q92769). Nature of the assay: HDAC isoform inhibitory activity. The class given is biochemical.
In a further assay the test system is K562. As to the kind of experiment: CCK8 antiproliferative assay, K562. The following applies: read-out: Antiproliferative activity (IC50/μM) K562. In kind it is cell-based, human. In general terms: Tetrazolium assays rely on reduction of a dye to a coloured formazan, in cell work by metabolically active cells.
The subject of the next assay is acetylated H3. As to the kind of experiment: Western blotting of H3 and acetylated H3. In kind it is cell-based, human. The settings on record: MV411, 0.25, 0.5 and 1.0 μM, 48 hours.
The next assay deals with MV411 cells. Nature of the assay: Annexin V-FITC/PI apoptosis assay by flow cytometry. The following applies: 48 hours. The class given is cell-based, human. Summed up: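 MV411 cells seeded at 5 × 10^5 per well and held 24 h at 37 °C, 5% CO2. Test compound was then added at 0, 0.25, 0.5 and 1.0 μM for a further 48 h. Cells were harvested, washed in annexin-binding buffer, stained with annexin V-FITC and PI for 15 min at 37 °C, and analysed by flow cytometry.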
(Flow cytometry measures light scatter and fluorescence of single cells or particles in a stream.)

In a further assay the test system is KU812. Nature of the assay: CCK8 antiproliferative assay, KU812. In kind it is cell-based, human. The following applies: read-out: Antiproliferative activity (IC50/μM) KU812.
The target in another assay is HDAC3 (Homo sapiens, UniProt O15379). As to the kind of experiment: HDAC isoform inhibitory activity. The class given is biochemical.
Sequence of HDAC3 (O15379 whole entry, canonical isoform): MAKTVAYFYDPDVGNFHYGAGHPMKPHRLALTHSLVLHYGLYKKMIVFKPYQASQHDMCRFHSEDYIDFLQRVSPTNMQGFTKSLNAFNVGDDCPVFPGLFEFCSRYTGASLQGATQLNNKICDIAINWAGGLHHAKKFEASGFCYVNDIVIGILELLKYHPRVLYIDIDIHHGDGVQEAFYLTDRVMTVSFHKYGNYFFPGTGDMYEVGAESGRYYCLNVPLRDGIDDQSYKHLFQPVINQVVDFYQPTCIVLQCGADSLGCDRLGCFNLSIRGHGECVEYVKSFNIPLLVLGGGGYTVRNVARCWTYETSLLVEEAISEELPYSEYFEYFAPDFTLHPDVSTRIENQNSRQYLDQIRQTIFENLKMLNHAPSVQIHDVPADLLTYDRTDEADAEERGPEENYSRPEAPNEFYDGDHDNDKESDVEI
Sequence of HDAC3 (Q9Y618 395-489 partner limits assumed): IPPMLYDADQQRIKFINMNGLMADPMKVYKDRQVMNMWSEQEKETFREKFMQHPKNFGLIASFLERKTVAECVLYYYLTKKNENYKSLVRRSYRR
The test system of a further assay is Kasumi-1. Nature of the assay: CCK8 antiproliferative assay, Kasumi-1. The class given is cell-based, human. The settings on record: read-out: Antiproliferative activity (IC50/μM) Kasumi-1; Kasumi-1, CCK8, 48 h, means ± SD, n = 3.
The test system of another assay is CCRF-CEM. Nature of the assay: CCK8 antiproliferative assay, CCRF-CEM. In kind it is cell-based, human. The following applies: read-out: Antiproliferative activity (IC50/μM) CCRF-CEM, CCK8, 48 h, means ± SD, n = 3.
The test system of a further assay is MV411. Nature of the assay: CCK8 antiproliferative assay, MV411. The following applies: read-out: Antiproliferative activity (IC50/μM) MV411; MV411, CCK8, 48 h, means ± SD, n = 3. In kind it is cell-based, human.
Where [1] appears, read: K562, CCK8, 48 h, means ± SD, n = 3.
[2] abbreviates: KU812, CCK8, 48 h, means ± SD, n = 3.

Sequence of HDAC2 (Q92769 whole entry, canonical isoform): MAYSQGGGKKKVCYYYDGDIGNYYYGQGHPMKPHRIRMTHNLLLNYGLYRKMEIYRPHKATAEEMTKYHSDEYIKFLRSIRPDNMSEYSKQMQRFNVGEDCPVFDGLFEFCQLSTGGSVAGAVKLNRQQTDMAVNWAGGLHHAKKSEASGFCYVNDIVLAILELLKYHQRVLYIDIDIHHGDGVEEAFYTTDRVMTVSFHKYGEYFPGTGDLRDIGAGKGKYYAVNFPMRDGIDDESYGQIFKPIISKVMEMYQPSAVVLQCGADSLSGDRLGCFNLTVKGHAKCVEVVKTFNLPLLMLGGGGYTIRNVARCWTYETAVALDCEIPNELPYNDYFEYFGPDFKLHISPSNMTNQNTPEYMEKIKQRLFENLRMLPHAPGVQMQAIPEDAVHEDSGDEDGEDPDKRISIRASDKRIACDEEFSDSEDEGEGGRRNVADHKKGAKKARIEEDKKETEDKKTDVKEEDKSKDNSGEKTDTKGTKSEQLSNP

Turning to `COc1ccc(C[C@H]2COC(=O)[C@@H]2Cc2ccc(OCC(=O)Nc3ccc(C(=O)Nc4ccccc4N)cc3)c(OC)c2)cc1OC` [B7, N-(2-Aminophenyl)-4-(2-(4-(((3R,4R)-4-(3,4-dimethoxybenzyl)-2-oxotetrahydrofuran-3-yl)methyl)-2-methoxyphenoxy)acetamido)benzamide], the IC50 on HDAC10 is 1.75 µM; on HDAC1 it was 0.261 µM; at HDAC2, 0.131 µM; with K562 (Homo sapiens, K562, 48 h), 1.96 ± 0.19 µM; with KU812 (Homo sapiens, KU812, 48 h), 2.09 ± 0.31 µM; at HDAC3, 0.299 µM. In the assay with acetylated H3, the “level of acetylated H3 (western blot)” value is recorded as “significantly increased the level of acetylated H3”. Besides, the “overall proportion of apoptotic cells (Q1-UR + Q1-LR)” value worked out at 37.90% in the assay on MV411 cells (MV411, 0.5 μM); 77.00% in the assay with MV411 cells (MV411, 1.0 μM); 21.84% in the assay with MV411 cells (MV411, lowest concentration (printed 0.25 μM and 0.1 μM)).
As for “N-(2-Aminophenyl)-5-(2-(4-(((3R,4R)-4-(3,4-dimethoxybenzyl)-2-oxotetrahydrofuran-3-yl)methyl)-2-methoxyphenoxy)acetamido)pentanamide [B5]”, the IC50 with Kasumi-1, with CCRF-CEM, in the assay with K562 (setting [1]), with KU812 (setting [2]) and in the assay with MV411 was above 5 µM throughout.
Regarding `COc1ccc(C[C@H]2COC(=O)[C@@H]2Cc2ccc(OCC(=O)NCC(=O)Nc3ccccc3N)c(OC)c2)cc1OC` [B1, N-(2-Aminophenyl)-2-(2-(4-(((3R,4R)-4-(3,4-dimethoxybenzyl)-2-oxotetrahydrofuran-3-yl)methyl)-2-methoxyphenoxy)acetamido)acetamide], the IC50 was above 5 µM in the assay with K562 (Homo sapiens, K562, 48 h) and above 5 µM in the assay with KU812 (Homo sapiens, KU812, 48 h).
As to “4-(2-(4-(((3R,4R)-4-(3,4-Dimethoxybenzyl)-2-oxotetrahydrofuran-3-yl)methyl)-2-methoxyphenoxy)acetamido)-N-hydroxybenzamide [B6]”, the IC50 in the assay on Kasumi-1, in the assay with CCRF-CEM, in the assay with K562 (setting [1]), in the assay with KU812 (setting [2]) and in the assay with MV411 was above 5 µM each time.
Take `COc1ccc(C[C@H]2COC(=O)[C@@H]2Cc2ccc(OCCCCCCC(=O)NO)c(OC)c2)cc1OC` [A4, 7-(4-(((3R,4R)-4-(3,4-Dimethoxybenzyl)-2-oxotetrahydrofuran-3-yl)methyl)-2-methoxyphenoxy)-N-hydroxyheptanamide]: the IC50 was found to be 1.19 ± 0.25 µM in the assay with K562 (Homo sapiens, K562, 48 h) and 1.41 ± 0.75 µM in the assay with KU812 (Homo sapiens, KU812, 48 h).
For the compound `COc1ccc(C[C@H]2COC(=O)[C@@H]2Cc2ccc(OCC(=O)NCCCCC(=O)Nc3ccccc3N)c(OC)c2)cc1OC` [B4, N-(2-Aminophenyl)-5-(2-(4-(((3R,4R)-4-(3,4-dimethoxybenzyl)-2-oxotetrahydrofuran-3-yl)methyl)-2-methoxyphenoxy)acetamido)pentanamide], the IC50 was above 5 µM in the assay on K562 (Homo sapiens, K562, 48 h) and above 5 µM in the assay with KU812 (Homo sapiens, KU812, 48 h).
For the compound “4-(4-(((3R,4R)-4-(3,4-Dimethoxybenzyl)-2-oxotetrahydrofuran-3-yl)methyl)-2-methoxyphenoxy)-N-hydroxypentanamide [A1]”, the IC50 in the assay on Kasumi-1, in the assay on CCRF-CEM, with K562 (setting [1]), in the assay on KU812 (setting [2]) and with MV411 was above 5 µM in each case.
In the case of `COc1ccc(C[C@H]2COC(=O)[C@@H]2Cc2ccc(OCC(=O)NCCC(=O)Nc3ccccc3N)c(OC)c2)cc1OC` [B2, N-(2-Aminophenyl)-3-(2-(4-(((3R,4R)-4-(3,4-dimethoxybenzyl)-2-oxotetrahydrofuran-3-yl)methyl)-2-methoxyphenoxy)acetamido)propanamide], the IC50 in the assay with K562 (Homo sapiens, K562, 48 h) was above 5 µM; in the assay on KU812 (Homo sapiens, KU812, 48 h), above 5 µM.
In the case of `COc1ccc(C[C@H]2COC(=O)[C@@H]2Cc2ccc(OCC(=O)N3CCC(C(=O)NO)CC3)c(OC)c2)cc1OC` [A8, 1-(2-(4-(((3R,4R)-4-(3,4-Dimethoxybenzyl)-2-oxotetrahydrofuran-3-yl)methyl)-2-methoxyphenoxy)acetyl)-N-hydroxypiperidine-4-carboxamide], the IC50 with K562 (Homo sapiens, K562, 48 h) was above 5 µM; in the assay on KU812 (Homo sapiens, KU812, 48 h) it was above 5 µM.
Take `COc1ccc(C[C@H]2COC(=O)[C@@H]2Cc2ccc(OCc3cn(CC(=O)NO)nn3)c(OC)c2)cc1OC` [A10, 2-(4-((4-(((3R,4R)-4-(3,4-Dimethoxybenzyl)-2-oxotetrahydrofuran-3-yl)methyl)-2-methoxyphenoxy)methyl)-1H-1,2,3-triazol-1-yl)-N-hydroxyacetamide]: the IC50 in the assay with K562 (Homo sapiens, K562, 48 h) is above 5 µM; with KU812 (Homo sapiens, KU812, 48 h), above 5 µM.
On to `COc1ccc(C[C@H]2COC(=O)[C@@H]2Cc2ccc(OCc3cn(CC(=O)Nc4ccccc4N)nn3)c(OC)c2)cc1OC` [B8, N-(2-Aminophenyl)-2-(4-((4-(((3R,4R)-4-(3,4-dimethoxybenzyl)-2-oxotetrahydrofuran-3-yl)methyl)-2-methoxyphenoxy)methyl)-1H-1,2,3-triazol-1-yl)acetamide], for which the IC50 was above 5 µM in the assay on K562 (Homo sapiens, K562, 48 h) and above 5 µM with KU812 (Homo sapiens, KU812, 48 h).
`COc1ccc(C[C@H]2COC(=O)[C@@H]2Cc2ccc(OCCCCCC(=O)NO)c(OC)c2)cc1OC` [A3, 6-(4-(((3R,4R)-4-(3,4-Dimethoxybenzyl)-2-oxotetrahydrofuran-3-yl)methyl)-2-methoxyphenoxy)-N-hydroxyhexanamide]: the IC50 was 2.12 ± 0.12 µM in the assay on K562 (Homo sapiens, K562, 48 h) and 3.88 ± 1.06 µM with KU812 (Homo sapiens, KU812, 48 h).
With `Nc1cc(F)ccc1NC(=O)c1ccc(CNC(=O)/C=C/c2cccnc2)cc1` [Tucidinostat, tucidinostat, reference compound], the IC50 was determined as 2.68 ± 0.65 µM in the assay with K562 (Homo sapiens, K562, 48 h) and 4.26 ± 0.48 µM with KU812 (Homo sapiens, KU812, 48 h).
With `COc1ccc(C[C@H]2COC(=O)[C@@H]2Cc2ccc(OCCCCC(=O)NO)c(OC)c2)cc1OC` [A2, 5-(4-(((3R,4R)-4-(3,4-Dimethoxybenzyl)-2-oxotetrahydrofuran-3-yl)methyl)-2-methoxyphenoxy)-N-hydroxypentanamide], the IC50 was above 5 µM in the assay with K562 (Homo sapiens, K562, 48 h) and above 5 µM in the assay on KU812 (Homo sapiens, KU812, 48 h).
`COc1cc(C[C@H]2C(=O)OC[C@@H]2Cc2ccc(OC)c(OC)c2)ccc1O` [Arctigenin, reference compound]: the IC50 is 24.2 ± 3.12 µM with K562 (Homo sapiens, K562, 48 h); above 30 µM in the assay with KU812 (Homo sapiens, KU812, 48 h); 4.27 ± 1.68 µM in the assay with MV411.
